A selection: hits, their analogues and other compounds. The true share with any hit is near 2.7%.
Redox H2O2 prof: compounds producing H2O2 with reducing agent – biochemical, NIH compound library profiling, artefact control for MLSCN library redox annotation, primary screen; DTT-dependent redox cycling H2O2, phenol red/HRP absorbance; 100% = 100 µM peroxide control, 0% = buffer; activation, % at 10 µM; 0.03% of 200,000 active;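 active = activation of at least 50% relative to the plate's high and low controls in the primary single-dose screen; inactive = activation below 50%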;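 also: compound incubated with DTT at 0.8 mM final as the reducing agent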
ABCG2 inh: ABCG2 efflux pump inhibitors, primary screen, multiplex with ABCB1, IgMXP3 cells, flow cytometry; Broad substrate specificity ATP-binding cassette transporter ABCG2 (Homo sapiens), Q9UNQ0; JC-1 efflux; inhibition, % at 6.6 µM; 0.1% of 190,000 active; AID 1325, 2008;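 active = inhibition above 80%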
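Test system: IgMXP3 (ABCG2) plus far-red-tagged CCRF-Adr (ABCB1) cells / Amount: 3 million cells/mL in well / Reagent: JC-1 transporter substrate / Timing: 10 min compound exposure, 25 °C / Signal: flow cytometry, 530 nm JC-1 signal / Read-out: percent efflux inhibition, scaled nicardipine 100% to DMSO 0% / Benchmarks: nicardipine as high control, DMSO as low control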
FLuc inh counter: firefly luciferase enzyme inhibitors, primary screen, artefact control for luciferase-based inhibitor screens, biochemical, luminescence, ATPLite | Luciferin 4-monooxygenase (Photinus pyralis), P08659 | 10 min | inhibition, % at 10 µM | 1.5% of 200,000 active | AID 1006, 2008;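 active = inhibition above about 50% when tested at 10 µM, limit read from the data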
Target sequence (P08659 whole entry, looked up): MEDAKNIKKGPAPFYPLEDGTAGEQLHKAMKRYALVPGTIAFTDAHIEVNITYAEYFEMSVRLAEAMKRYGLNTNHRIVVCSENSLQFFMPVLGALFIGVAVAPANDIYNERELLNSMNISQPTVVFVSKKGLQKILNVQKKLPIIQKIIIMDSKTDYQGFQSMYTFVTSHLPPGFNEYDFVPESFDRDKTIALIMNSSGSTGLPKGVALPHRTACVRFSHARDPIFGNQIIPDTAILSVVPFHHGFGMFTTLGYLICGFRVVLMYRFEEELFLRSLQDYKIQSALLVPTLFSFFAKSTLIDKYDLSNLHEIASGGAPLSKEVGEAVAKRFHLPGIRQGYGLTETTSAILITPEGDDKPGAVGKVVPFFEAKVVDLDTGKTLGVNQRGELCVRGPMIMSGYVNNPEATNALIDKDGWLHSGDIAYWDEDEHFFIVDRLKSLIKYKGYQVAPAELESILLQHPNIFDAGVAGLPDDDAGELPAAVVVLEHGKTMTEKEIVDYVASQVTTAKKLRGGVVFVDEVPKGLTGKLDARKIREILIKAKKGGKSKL
ABCB1 inh: ABCB1 efflux pump inhibitors, primary screen, cell-based, multiplex, flow cytometry, ABCG2 counter-screen; ATP-dependent translocase ABCB1 (Homo sapiens), P08183; CCRF-Adr cells, JC-1 efflux; inhibition, % at 6.6 µM; 0.067% of 190,000 active; in the data active = inhibition above about 40%;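 also: higher value means more JC-1 retained so stronger ABCB1 efflux block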
Measles CPE: compounds protecting cells from measles virus cytopathic effect, primary screen, measles RdRp inhibitor project, single point, MLSMR library, absorbance; Measles virus-infected cells, CPE protection; protection (pct of control), % at 4 µM; 1.5% of 140,000 active; AID 841, 2007; in the data active = protection mostly above about 24%, no sharp cut-off; inactive = mostly below about 26%
FLuc stim CS: FLuc activators, initial screening, artefact control for FLuc-dependent activation tests, biochemical, ATPlite luminescence | Luciferin 4-monooxygenase (Photinus pyralis), P08659 | ATPlite luciferase biochemical, 10 min; 0 = ATP-free wells, 1 = DMSO control | activation factor at 10 µM | 200,000 tested, under 10 active;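 active = luciferase activation factor, scaled between plate controls, of at least 2 with compound at 10 µM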
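assay system = Luciferase/luciferin detection reagent, cell-free biochemical luciferase assay | also added = ATP substrate | times = 10 min post-reagent at room temperature | measured by = luminescence from luciferase reaction | measure = luciferase activation, seen as luminescence increase over controls | benchmarks = low control with PBS replacing ATP, high control enzyme plus ATP without compound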
A number is an active result.

Results for CN(C)S(=O)(=O)c1ccc(C(=O)Nc2nnc(SCc3ccccc3)s2)cc1 ?
Redox H2O2 prof: inactive; ABCG2 inh: inactive; FLuc inh counter: inactive; ABCB1 inh: inactive; Measles CPE: inactive; FLuc stim CS: inactive

Results for C/C(=N\NC(=O)c1ccccc1NC(=O)c1ccc(Cl)cc1)c1ccncc1 ?
Redox H2O2 prof: inactive; ABCG2 inh: inactive; FLuc inh counter: 98; ABCB1 inh: inactive; FLuc stim CS: inactive

Results for CCCCc1ccc(-c2ccc(Br)cc2O)nc1 ?
Redox H2O2 prof: inactive; ABCG2 inh: inactive; FLuc inh counter: inactive; ABCB1 inh: inactive; Measles CPE: inactive; FLuc stim CS: inactive

What do the screens show for `Cc1ccc(C(=O)Nc2ccc(Cl)cc2C)c(Cl)c1`?
Redox H2O2 prof: inactive; ABCG2 inh: inactive; FLuc inh counter: 76; ABCB1 inh: inactive; FLuc stim CS: inactive

What do the screens show for `Cc1ccc(NC(=O)CCC(=O)NNC(=O)c2ccco2)c(C)c1`?
Redox H2O2 prof: inactive; ABCG2 inh: inactive; FLuc inh counter: inactive; ABCB1 inh: inactive; Measles CPE: 25.3; FLuc stim CS: inactive

What do the screens show for `Cc1cc(C)nc(Nc2n[nH]c(-c3ccccc3Cl)n2)n1`?
Redox H2O2 prof: inactive; ABCG2 inh: inactive; FLuc inh counter: 57.6; ABCB1 inh: inactive; FLuc stim CS: inactive

What do the screens show for `CN(C)c1oc(-c2ccc(Cl)cc2)nc1S(=O)(=O)c1ccccc1`?
Redox H2O2 prof: inactive; ABCG2 inh: inactive; FLuc inh counter: inactive; ABCB1 inh: inactive; Measles CPE: inactive; FLuc stim CS: inactive

How did COc1ccc(/C=C/C(=O)N2CCCc3ccccc32)cc1 do in these assays?
Redox H2O2 prof: inactive; ABCG2 inh: inactive; FLuc inh counter: inactive; ABCB1 inh: inactive; Measles CPE: inactive; FLuc stim CS: inactive

How did Cc1ncoc1C(=O)N1CCCC(C(=O)c2ccc(C(F)(F)F)cc2)C1 (configuration not stated) do in these assays?
Redox H2O2 prof: inactive; ABCG2 inh: inactive; FLuc inh counter: inactive; ABCB1 inh: inactive; FLuc stim CS: inactive

How did Cc1cc(C)c(C#N)c(SCc2nnc(-c3ccccc3[N+](=O)[O-])o2)n1 do in these assays?
Redox H2O2 prof: inactive; ABCG2 inh: inactive; FLuc inh counter: inactive; ABCB1 inh: inactive; FLuc stim CS: inactive

What do the screens show for `O=C(NCc1ccccn1)c1cccn1-c1ncc(C(F)(F)F)cc1Cl`?
Redox H2O2 prof: inactive; ABCG2 inh: inactive; FLuc inh counter: inactive; ABCB1 inh: inactive; FLuc stim CS: inactive

How did CCSC1=NCCN1S(=O)(=O)c1ccc(Cl)cc1 do in these assays?
Redox H2O2 prof: inactive; ABCG2 inh: inactive; FLuc inh counter: inactive; ABCB1 inh: inactive; FLuc stim CS: inactive

Results for Cc1cc2cc(CNC(=O)c3ccc(S(=O)(=O)N4CCCCC4)cc3)ccc2[nH]1 ?
Redox H2O2 prof: inactive; ABCG2 inh: inactive; FLuc inh counter: inactive; ABCB1 inh: inactive; Measles CPE: 35; FLuc stim CS: inactive

How did COCc1nnc(NC(=O)CSc2ccccc2)s1 do in these assays?
Redox H2O2 prof: inactive; ABCG2 inh: inactive; FLuc inh counter: inactive; ABCB1 inh: inactive; Measles CPE: inactive; FLuc stim CS: inactive

What do the screens show for `O=C(OCC(=O)c1ccc(Cl)s1)c1ccccn1`?
Redox H2O2 prof: inactive; ABCG2 inh: inactive; FLuc inh counter: 57.1; ABCB1 inh: inactive; FLuc stim CS: inactive

How did CCOC(=O)c1nn(-c2ccc(C)cc2)cc1O do in these assays?
Redox H2O2 prof: inactive; ABCG2 inh: inactive; FLuc inh counter: 59; ABCB1 inh: inactive; Measles CPE: inactive; FLuc stim CS: inactive

What do the screens show for `COc1cccc(-c2cn3nc4c(nc3n2)CCCC4)c1`?
Redox H2O2 prof: inactive; ABCG2 inh: inactive; FLuc inh counter: 68.5; ABCB1 inh: inactive; Measles CPE: inactive; FLuc stim CS: inactive

How did COc1ccc(C(=O)NC2CCCCCC2)cc1S(=O)(=O)Nc1ccc(Br)cc1 do in these assays?
Redox H2O2 prof: inactive; ABCG2 inh: inactive; FLuc inh counter: inactive; ABCB1 inh: inactive; Measles CPE: 31.8; FLuc stim CS: inactive

How did CCOC(=O)C1=C(C)NC(=O)/C1=C\N(C)C do in these assays?
Redox H2O2 prof: inactive; ABCG2 inh: inactive; FLuc inh counter: inactive; ABCB1 inh: inactive; FLuc stim CS: inactive

How did O=c1[nH][nH]c(C(F)(F)F)c1C=NCc1cccc(Cl)c1 do in these assays?
Redox H2O2 prof: inactive; ABCG2 inh: inactive; FLuc inh counter: inactive; ABCB1 inh: inactive; Measles CPE: inactive; FLuc stim CS: inactive

Results for Cc1nc(Nc2ccc(C(=O)O)cc2)sc1-c1ccccc1 ?
Redox H2O2 prof: inactive; ABCG2 inh: inactive; FLuc inh counter: inactive; ABCB1 inh: inactive; FLuc stim CS: inactive

Results for COC(=O)c1sccc1NC(=O)CN(C)NS(=O)(=O)c1ccc(Cl)cc1 ?
Redox H2O2 prof: inactive; ABCG2 inh: inactive; FLuc inh counter: inactive; ABCB1 inh: inactive; Measles CPE: 44; FLuc stim CS: inactive

How did O=C(O)c1ccc(N2Cc3ccccc3C2)cc1O do in these assays?
Redox H2O2 prof: inactive; ABCG2 inh: inactive; FLuc inh counter: inactive; ABCB1 inh: inactive; Measles CPE: 71; FLuc stim CS: inactive

How did CCCCn1c(NCc2ccccc2NS(=O)(=O)c2ccc(C)cc2)nc2ccccc21 do in these assays?
Redox H2O2 prof: inactive; ABCG2 inh: inactive; FLuc inh counter: inactive; ABCB1 inh: inactive; Measles CPE: inactive; FLuc stim CS: inactive

Results for CC1(C)CC(=O)C2=C(C1)NC(SCC(=O)Nc1ccccc1)=C(C#N)C2c1ccco1 (configuration not stated) ?
Redox H2O2 prof: inactive; ABCG2 inh: inactive; FLuc inh counter: inactive; ABCB1 inh: inactive; Measles CPE: 38.2; FLuc stim CS: inactive

Results for NS(=O)(=O)c1ccc(CCNC(=O)CSc2nc3ccccc3c(=O)n2CCN2CCOCC2)cc1 ?
Redox H2O2 prof: inactive; ABCG2 inh: inactive; FLuc inh counter: inactive; ABCB1 inh: inactive; FLuc stim CS: inactive

What do the screens show for `CCN1CCN(C(=O)c2oc(=O)c3ccccc3c2-c2ccc(C)cc2)CC1`?
Redox H2O2 prof: inactive; ABCG2 inh: inactive; FLuc inh counter: inactive; ABCB1 inh: inactive; Measles CPE: inactive; FLuc stim CS: inactive

How did O=C(CN1C(=O)c2cccc3cccc(c23)C1=O)NCCN1CCOCC1 do in these assays?
Redox H2O2 prof: inactive; ABCG2 inh: inactive; FLuc inh counter: inactive; ABCB1 inh: inactive; FLuc stim CS: inactive

What do the screens show for `CC(C)Cn1c(-c2ccc(Cl)cc2)cnc1SCC(=O)N1CCOCC1`?
Redox H2O2 prof: inactive; ABCG2 inh: inactive; FLuc inh counter: inactive; ABCB1 inh: inactive; Measles CPE: 95.5; FLuc stim CS: inactive

From PubChem BioAssay
